Source: ChEMBL document CHEMBL1154512, “PA-824 kills nonreplicating Mycobacterium tuberculosis by intracellular NO release” (2008)
≈ marks a conversion by molar mass, not a printed value.

What was measured:
[1] = system: Mycobacterium tuberculosis; experiment: Bactericidal activity against Mycobacterium tuberculosis H37Rv under aerobic condition by broth dilution method; format: functional
How it was run: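 MIC taken as the micromolar concentration inhibiting 99% of growth of an Mtb inoculum.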

[2] = system: Mycobacterium tuberculosis; experiment: Mycobactericidal activity against Mycobacterium tuberculosis H37Rv assessed as minimum anaerobicidal concentration required for 1 log reduction in bacterial numbers after 1 week under hypoxic non replicating condition; format: functional
How it was run: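 Mtb adapted to hypoxia was exposed to compound for 1 week. MAC taken as the micromolar concentration giving a 1 log drop in bacterial numbers.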

[3] = biological target: Deazaflavin-dependent nitroreductase (Mycobacterium tuberculosis) (UniProt P9WP15); experiment: Ratio of Kcat to Km for Mycobacterium tuberculosis Rv3547 expressed in Escherichia coli co-transfected with maltose-binding fusion protein
How it was run: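 Ddn (Rv3547) expressed in E. coli as a maltose-binding protein fusion and purified on amylose resin. Activity followed as time- and enzyme-dependent reoxidation of reduced F420 (F420H2), with the nitroimidazole as substrate. Kinetic values given as kcat/Km (min–1 μM–1).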

[4] = biological target: Deazaflavin-dependent nitroreductase (Mycobacterium tuberculosis) (UniProt P9WP15); experiment: Binding affinity to Mycobacterium tuberculosis Rv3547 assessed as nitrous acid production by Griess method in presence of cofactor F420H2
How it was run: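 Purified Ddn incubated with the nitroimidazole and F420H2. Reduction monitored as nitrite formation, read with Griess reagent.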

Chain of Deazaflavin-dependent nitroreductase (Mycobacterium tuberculosis) (P9WP15 whole entry, the tested form may be a part): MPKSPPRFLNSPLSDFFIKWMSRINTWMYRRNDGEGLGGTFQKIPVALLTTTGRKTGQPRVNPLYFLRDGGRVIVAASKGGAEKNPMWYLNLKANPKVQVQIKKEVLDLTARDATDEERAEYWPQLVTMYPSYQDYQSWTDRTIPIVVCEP

SMILES | MIC99 [1] | Activity [2] | Ratio [3] | Activity [4]
O=[N+]([O-])c1cn2c(n1)OC[C@@H](NCc1ccc(OC(F)(F)F)cc1)C2 | 0.4 µM (≈ 0.143 µg/mL) | 8 µM |  | 
CCCCc1ccc(CN[C@@H]2COc3nc([N+](=O)[O-])cn3C2)cc1 | 0.78 µM (≈ 0.258 µg/mL) | 75 µM |  | 
O=[N+]([O-])c1cn2c(n1)OC[C@@H](NCc1ccc(OCc3ccc(OC(F)(F)F)cc3)cc1)C2 | 0.16 µM (≈ 0.0743 µg/mL) | 2.1 µM |  | 
O=[N+]([O-])c1cn2c(n1)OC[C@@H](OCc1ccc(OC(F)(F)F)cc1)C2 [PRETOMANID] | 0.8 µM (≈ 0.287 µg/mL) | 12 µM | 0.145 | Dose-dependent effect
O=[N+]([O-])c1cn2c(n1)NC[C@@H](OCc1ccc(OC(F)(F)F)cc1)C2 | 0.8 µM (≈ 0.287 µg/mL) | 130 µM |  | 
O=[N+]([O-])c1cn2c(n1)OC[C@H](OCc1ccc(OC(F)(F)F)cc1)C2 | 110 µM (≈ 39.5 µg/mL) | 250 µM | 0.016 | 
O=[N+]([O-])c1cn2c(n1)OC[C@@H](NCCCCc1ccc(OC(F)(F)F)cc1)C2 | 0.04 µM (≈ 0.016 µg/mL) | 8.1 µM |  | 
O=[N+]([O-])c1cn2c(n1)SC[C@@H](OCc1ccc(OC(F)(F)F)cc1)C2 | 1.2 µM (≈ 0.45 µg/mL) | 25 µM |  | 
O=[N+]([O-])c1cn2c(n1)OC[C@@H](NCCc1ccc(OC(F)(F)F)cc1)C2 | 0.04 µM (≈ 0.0149 µg/mL) | 2 µM |  | 
O=[N+]([O-])c1cn2c(n1)OC[C@@H](NCCCc1ccc(OC(F)(F)F)cc1)C2 | 0.08 µM (≈ 0.0309 µg/mL) | 3.1 µM |  | 
O=CN1CC(OCc2ccc(OC(F)(F)F)cc2)Cn2cc([N+](=O)[O-])nc21 (single isomer, unassigned) | 6.3 µM (≈ 2.43 µg/mL) | 31 µM |  | 
